# Measurements as given in ChEMBL document CHEMBL3611968, “Reengineered tricyclic anti-cancer agents” (Bioorg Med Chem, 2015).
# The source made the active and inactive calls. No cut-off for these calls is given here.
# Tested on: NCI-H1650
# Assay: Cytotoxicity against human NCI-H1650 cells assessed as growth inhibition after 48 hrs by MTT assay
# Type: functional
# Conditions: not given
# In short: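 H1650 cells were exposed to drug for 48 h at five concentrations bracketing 1–40 μM in 10 μM steps, with MTT read-out. GI50 is given only where the data form a sigmoidal dose response.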
row,SMILES,GI50
1,O=S(=O)(NCCCN1c2ccccc2CCc2ccccc21)c1ccc2c(c1)OCO2,inactive
2,CCCN1c2ccccc2Sc2ccc(Cl)cc21,inactive
3,O=S(=O)(NCCCCN1c2ccccc2CCc2ccc(Cl)cc21)c1ccc(C(F)(F)F)cc1,inactive
4,O=S(=O)(NCCCCN1c2ccccc2CCc2ccc(Cl)cc21)c1ccc(OC(F)(F)F)cc1,inactive
5,O=S(=O)(c1ccc(OC(F)(F)F)cc1)N1CCCCC1CCN1c2ccccc2Sc2ccc(Cl)cc21 (configuration not stated),inactive
6,O=S(=O)(NCCCN(c1ccccc1)c1cccc(Cl)c1)c1ccc(Cl)cc1,inactive
7,Cc1ccccc1S(=O)(=O)NCCCN1c2ccccc2Sc2ccc(Cl)cc21,inactive
8,O=S(=O)(NCCCCN1c2ccccc2CCc2ccc(Cl)cc21)c1ccc(Cl)cc1,inactive
9,CN(C)S(=O)(=O)NCCCN1c2ccccc2CCc2ccccc21,inactive
10,O=S(=O)(NCCCN1c2ccccc2CCc2ccccc21)C(F)(F)F,inactive
11,CN(CCCN1c2ccccc2CCc2ccc(Cl)cc21)S(=O)(=O)c1ccc(C(F)(F)F)cc1,inactive
12,CN(CCCN1c2ccccc2CCc2ccc(Cl)cc21)S(=O)(=O)c1ccc(OC(F)(F)F)cc1,inactive
13,O=S(=O)(c1ccc(OC(F)(F)F)cc1)N1CCC(=C2c3ccccc3CCc3ccccc32)CC1,inactive
14,O=C(NCCCN1c2ccccc2CCc2ccc(Cl)cc21)NS(=O)(=O)c1ccc(OC(F)(F)F)cc1,inactive
15,O=S(=O)(NCCCN1c2ccccc2CCc2ccccc21)c1cccnc1,inactive
16,O=S(=O)(NCCCN1c2ccccc2CCc2ccc(Cl)cc21)c1ccc(Cl)cc1Cl,inactive
17,COc1ccc(OC(=O)NCCCN2c3ccccc3Sc3ccc(Cl)cc32)cc1,inactive
18,CC(=O)NCCCN1c2ccccc2CCc2ccc(Cl)cc21,inactive
19,O=S(=O)(NCCCN1c2ccccc2CCc2ccc(Cl)cc21)C1CCCCC1,inactive
20,O=S(=O)(c1ccc(Cl)cc1)N1CCCCC1CCN1c2ccccc2Sc2ccc(Cl)cc21 (configuration not stated),inactive
21,CN(CCN1c2ccccc2Sc2ccc(Cl)cc21)S(=O)(=O)c1ccc(Cl)cc1,inactive
22,CN(CCN1c2ccccc2CCc2ccc(Cl)cc21)S(=O)(=O)c1ccc(C(F)(F)F)cc1,inactive
23,O=S(=O)(NCCCN1CCCCc2ccccc21)c1ccc(OC(F)(F)F)cc1,inactive
24,O=S(=O)(NCCCN1c2ccccc2CCc2cncnc21)c1ccc(Cl)cc1,inactive
25,CN(CCCN1c2ccccc2Sc2ccc(Cl)cc21)S(=O)(=O)c1ccc(Cl)cc1,inactive
26,O=S(=O)(NCCCN(c1ccccc1)c1cccc(Cl)c1)c1ccc(C(F)(F)F)cc1,inactive
27,O=S(=O)(NCCCN1c2ccccc2CCc2ccccc21)N1CCOCC1,inactive
28,O=S(=O)(c1ccc(Cl)cc1)N1CCC(=C2c3ccccc3CCc3ccccc32)CC1,inactive
29,O=S(=O)(CCCN1c2ccccc2CCc2ccc(Cl)cc21)c1ccc(OC(F)(F)F)cc1,inactive
30,CC(C)S(=O)(=O)NCCCN1c2ccccc2CCc2ccc(Cl)cc21,inactive

# Same assay, conditions: NCI-H1650, 48 h
row,SMILES,GI50
1,Cc1nn(C)c(C)c1S(=O)(=O)NCCCN1c2ccccc2CCc2ccccc21,> 40 µM
2,Cc1ccc(S(=O)(=O)NCCN2c3ccccc3Sc3ccc(Cl)cc32)cc1,24.4 µM
3,CN(C)CCCN1c2ccccc2Sc2ccc(Cl)cc21 [CHLORPROMAZINE],30.3 µM
4,O=S(=O)(NCCN1c2ccccc2Sc2ccc(Cl)cc21)c1ccc(OC(F)(F)F)cc1,25 µM
5,CCN(CC)C(C)CN1c2ccccc2Sc2ccccc21 (configuration not stated) [ETHOPROPAZINE],> 40 µM
6,O=S(=O)(NCCCN1c2ccccc2CCc2ccc(Cl)cc21)c1ccc(C(F)(F)F)cc1,12.6 µM
7,O=S(=O)(NCCN1c2ccccc2CCc2ccc(Cl)cc21)c1ccc(Cl)cc1,19.1 µM
8,COc1ccc(S(=O)(=O)NCCCN2c3ccccc3CCc3ccc(Cl)cc32)cc1,24.4 µM
9,O=S(=O)(NCCCN1c2ccccc2CCc2ccc(Cl)cc21)c1cnc(Cl)c(Br)c1,> 40 µM
10,O=S(=O)(NCCCN1c2ccccc2OCc2cccnc21)c1ccc(Cl)cc1,> 40 µM
11,O=S(=O)(NCCCN1c2ccccc2CCc2ccc(Cl)cc21)c1cccc(OC(F)(F)F)c1,20 µM
12,O=S(=O)(NCCN1c2ccccc2Sc2ccc(Cl)cc21)c1ccc(C(F)(F)F)cc1,25 µM
13,O=S(=O)(NCCCN1c2ccccc2CCc2ccccc21)c1ccc(Oc2ccccc2)nc1,> 40 µM
14,O=C(NCCCN1c2ccccc2CCc2ccc(Cl)cc21)Nc1ccc(OC(F)(F)F)cc1,> 40 µM
15,O=S(=O)(NC1CCC(=C2c3ccccc3CCc3ccccc32)CC1)c1ccc(Cl)cc1 (configuration not stated),20 µM
16,Cn1c(=O)oc2cc(S(=O)(=O)NCCCN3c4ccccc4CCc4ccccc43)ccc21,> 40 µM
17,O=S(=O)(N[C@H]1CC[C@@H](N2c3ccccc3CCc3ccccc32)CC1)c1ccc(Cl)cc1,10 µM
18,O=C1COc2ccc(S(=O)(=O)NCCCN3c4ccccc4CCc4ccccc43)cc2N1,22 µM
19,O=S(=O)(N[C@@H]1CCC[C@@H](N2c3ccccc3CCc3ccccc32)C1)c1ccc(OC(F)(F)F)cc1,18 µM
20,CN(C)C(=O)NCCCN1c2ccccc2CCc2ccc(Cl)cc21,> 40 µM
21,N#Cc1ccc(S(=O)(=O)NCCCN2c3ccccc3Sc3ccc(Cl)cc32)cc1,> 40 µM
22,O=S(=O)(NCCCN1c2ccccc2CCc2ccc(Cl)cc21)c1cc(Cl)c(Cl)s1,18 µM
23,O=S(=O)(NCCC=C1c2ccccc2CCc2ccccc21)c1ccc(OC(F)(F)F)cc1,20 µM

row,SMILES,GI50
1,NCCCN1c2ccccc2Sc2ccc(Cl)cc21,10 µM
2,O=S(=O)(NCCCN1c2ccccc2Sc2ccc(Cl)cc21)c1ccc(OC(F)(F)F)cc1,> 40 µM
3,CC(CNS(=O)(=O)c1ccc(Cl)cc1)CN1c2ccccc2CCc2ccccc21 (configuration not stated),23 µM
4,O=S(=O)(NC1CCOC2(C1)c1ccccc1CCc1ccccc12)c1ccc(Cl)cc1 (configuration not stated),> 40 µM
5,O=S(=O)(NCCCN1c2ccccc2CCc2cccnc21)c1ccc(Cl)cc1,27 µM
6,O=S(=O)(NCCCN1c2ccccc2CCc2ccc(Cl)cc21)c1ccc(Cl)c(Cl)c1,21.3 µM
7,CC(CN1c2ccccc2Sc2ccccc21)N(C)C (configuration not stated) [PROMETHAZINE],> 40 µM
8,O=S(=O)(NCCCN1c2ccccc2CCc2ccccc21)c1ccc(C(F)(F)F)cc1,14.3 µM
9,Cn1ccc2c(S(=O)(=O)NCCCN3c4ccccc4CCc4ccccc43)cccc21,> 40 µM
10,O=S(=O)(NCCCN1c2ccccc2CCc2ccc(Cl)cc21)c1ccc(Cl)cc1,20 µM
11,O=S(=O)(NC1CCC2(OC1)c1ccccc1CCc1ccccc12)c1ccc(F)cc1 (configuration not stated),20 µM
12,O=S(=O)(N[C@H]1CC[C@@H](N2c3ccccc3CCc3ccccc32)CC1)c1ccc(OC(F)(F)F)cc1,> 40 µM
13,O=S(=O)(NCCCN1c2ccccc2CCc2ccccc21)c1ccc(Cl)cc1,20.6 µM
14,O=S(=O)(NCCCN1c2ccccc2CCc2ccc(Cl)cc21)c1ccccc1,25 µM
15,O=S(=O)(NCC/C=C1/c2ccccc2Sc2ccc(Cl)cc21)c1ccc(OC(F)(F)F)cc1,40 µM
16,O=S(=O)(N[C@H]1CC[C@H](N2c3ccccc3CCc3ccccc32)CC1)c1ccc(OC(F)(F)F)cc1,10 µM
17,O=S(=O)(NC1CCC(=C2c3ccccc3CCc3ccccc32)CC1)c1ccc(OC(F)(F)F)cc1 (configuration not stated),20 µM
18,O=S(=O)(NCCCN1c2ccccc2CCc2cncnc21)c1ccc(OC(F)(F)F)cc1,> 40 µM
19,O=S(=O)(NCCC=C1c2ccccc2CCc2ccccc21)c1ccc(F)cc1,20 µM
20,O=S(=O)(NCCCN1c2ccccc2Sc2ccc(Cl)cc21)c1cc(F)cc(F)c1,18 µM
21,O=S(=O)(NCCCN1c2ccccc2CCc2ccc(Cl)cc21)c1ccccc1OC(F)(F)F,25 µM
22,O=S(=O)(NC1CCC2(OC1)c1ccccc1CCc1ccccc12)c1ccc(C(F)(F)F)cc1 (configuration not stated),15 µM
23,CN(C)CCC=C1c2ccccc2CCc2ccccc21 [AMITRIPTYLINE],> 40 µM

row,SMILES,GI50
1,CC(CNS(=O)(=O)c1ccc(OC(F)(F)F)cc1)CN1c2ccccc2CCc2ccccc21 (configuration not stated),20 µM
2,O=S(=O)(NC1CCCC(=C2c3ccccc3CCc3ccccc32)C1)c1ccc(Cl)cc1 (configuration not stated),17 µM
3,N#Cc1ccc(S(=O)(=O)NCCC=C2c3ccccc3CCc3ccccc32)cc1,25 µM
4,O=S(=O)(NCCCN1c2ccccc2CCc2ccc(Cl)cc21)c1ccc2ccccc2c1,> 40 µM
5,O=S(=O)(NCCNC1c2ccccc2CCc2ccccc21)c1ccc(Cl)cc1,26 µM
6,CC(=O)Nc1ncc(S(=O)(=O)NCCCN2c3ccccc3CCc3ccccc32)s1,> 40 µM
7,O=S(=O)(NC[C@@H](O)CN1c2ccccc2CCc2ccccc21)c1ccc(OC(F)(F)F)cc1,18 µM
8,O=S(=O)(NCCCN1c2ccccc2CCc2ncccc21)c1ccc(OC(F)(F)F)cc1,27 µM
9,O=S(=O)(NC1CCC2(OC1)c1ccccc1CCc1ccccc12)c1ccc(Cl)cc1 (configuration not stated),25 µM
10,O=S(=O)(NCCCN1c2ccccc2CCc2ccc(Cl)cc21)c1cc(Cl)sc1Cl,25 µM
11,O=S(=O)(NC1CCOC2(C1)c1ccccc1CCc1ccccc12)c1ccc(OC(F)(F)F)cc1 (configuration not stated),> 40 µM
12,O=S(=O)(NC1CCC2(OC1)c1ccccc1CCc1ccccc12)c1ccc(OC(F)(F)F)cc1 (configuration not stated),13 µM
13,O=S(=O)(NCCN1c2ccccc2CCc2ccc(Cl)cc21)c1ccc(C(F)(F)F)cc1,16.4 µM
14,CN(C)CCC=C1c2ccccc2COc2ccccc21 [DOXEPIN],> 40 µM
15,O=S(=O)(N[C@H]1CCC[C@@H](N2c3ccccc3CCc3ccccc32)C1)c1ccc(OC(F)(F)F)cc1,25 µM
16,Cc1ccc(S(=O)(=O)NCCCCN2c3ccccc3Sc3ccc(Cl)cc32)cc1,> 40 µM
17,O=S(=O)(NCCCN1c2ccccc2CCc2ccccc21)c1ccc(-n2cccn2)cc1,> 40 µM
18,O=S(=O)(NCCCN1c2ccccc2CCc2ncccc21)c1ccc(Cl)cc1,30 µM
19,O=S(=O)(NCCC=C1c2ccccc2CCc2ccccc21)c1ccc(Cl)cc1,18 µM
20,O=S(=O)(NCCCN1c2ccccc2CCc2ccc(Cl)cc21)c1cccc2ccccc12,> 40 µM
21,COc1ccc(S(=O)(=O)NCCCN2c3ccccc3Sc3ccc(Cl)cc32)cc1,> 40 µM
